According to article PMC10864842 (Saudi Pharmaceutical Journal : SPJ, 2024):
“And” between values parts separate entries of the source, which are not always exact repeats. Identical values can stand only once. Like-named read-outs stand apart in the source and are kept apart here.

Key:
[1] = test system: MDA-MB-231 breast cancer cells; test: MTT assay on MDA-MB-231 cells; format: cell-based; settings: Homo sapiens
Summary of the method: (§1)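 Cells kept in DMEM with 10% (v/v) FBS and 1% (v/v) streptomycin/penicillin at 37 °C and 5% CO2. About 10^4 cells/ml were seeded and grown for 24 h. Test compounds in DMSO were added at 6.25, 12.5, 25, 50 and 100 µg/ml for 24 and 48 h. Medium was replaced with 5 mg/mL MTT for 3–4 h. Formazan was dissolved in acidified isopropanol and read at 630 nm. Viability is expressed as % of untreated cells.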

[2] = MTT assay on oral epithelial normal cells; format: cell-based
Summary of the method: as §1

[3] = test system: MDA-MB-231 cells; test: Morphological study by inverted microscope; format: cell-based; settings: 48 h
Summary of the method: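 MDA-MB-231 cells were grown in DMEM with 10% FBS and 1% streptomycin/penicillin at 37 °C, 5% CO2. They were treated with varying concentrations of test compound for 48 h and examined by inverted light microscopy. Phenotypic changes were scored as cell shrinkage, apoptotic body formation and membrane blebbing.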

[4] = target: PI3Kδ (Homo sapiens, UniProt O00329); test: PI3Kδ inhibition assay; format: biochemical
[5] = target: T1, KSP ATPase (Homo sapiens, UniProt P52732); test: Microtubule-activated KSP ATPase kinetic assay; format: biochemical
T1 sequence (P52732 1-1056): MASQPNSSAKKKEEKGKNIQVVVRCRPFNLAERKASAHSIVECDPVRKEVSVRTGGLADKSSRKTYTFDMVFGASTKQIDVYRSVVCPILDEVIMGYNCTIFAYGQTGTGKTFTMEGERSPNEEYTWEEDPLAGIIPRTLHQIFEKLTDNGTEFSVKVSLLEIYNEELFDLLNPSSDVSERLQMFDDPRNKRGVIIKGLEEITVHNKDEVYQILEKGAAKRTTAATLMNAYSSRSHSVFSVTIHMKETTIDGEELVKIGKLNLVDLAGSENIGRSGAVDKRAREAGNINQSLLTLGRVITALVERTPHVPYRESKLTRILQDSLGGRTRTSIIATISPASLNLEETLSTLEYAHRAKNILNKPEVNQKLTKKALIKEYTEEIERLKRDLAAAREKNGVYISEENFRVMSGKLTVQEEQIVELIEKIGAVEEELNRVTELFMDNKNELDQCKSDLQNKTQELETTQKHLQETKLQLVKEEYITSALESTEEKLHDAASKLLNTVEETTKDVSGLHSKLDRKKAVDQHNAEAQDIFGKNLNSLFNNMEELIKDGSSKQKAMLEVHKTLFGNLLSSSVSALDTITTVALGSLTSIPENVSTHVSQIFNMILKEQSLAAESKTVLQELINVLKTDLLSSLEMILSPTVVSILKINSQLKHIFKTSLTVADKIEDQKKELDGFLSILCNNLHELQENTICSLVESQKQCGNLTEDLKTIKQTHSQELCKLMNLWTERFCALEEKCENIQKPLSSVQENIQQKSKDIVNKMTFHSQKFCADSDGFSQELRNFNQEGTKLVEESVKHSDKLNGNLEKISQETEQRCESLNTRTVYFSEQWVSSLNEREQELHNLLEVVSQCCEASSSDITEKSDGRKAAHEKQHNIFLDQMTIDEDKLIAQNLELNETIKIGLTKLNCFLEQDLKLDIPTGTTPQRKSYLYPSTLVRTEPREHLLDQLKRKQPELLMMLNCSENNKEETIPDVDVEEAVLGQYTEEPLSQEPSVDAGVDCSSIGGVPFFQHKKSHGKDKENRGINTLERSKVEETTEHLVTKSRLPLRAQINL

[6] = test system: MDA-MB-231 cells; test: qRT-PCR relative gene expression of P53, BAX and BCL-2; format: cell-based; settings: MDA-MB-231, 48 h
Summary of the method: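 RNA was extracted from cells after 48 h of treatment with test compound, and its purity was checked by nanodrop. P53, BAX and BCL-2 expression was normalised to β-actin as the housekeeping gene. Treated and untreated cells were compared by ANOVA.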

[7] = test system: MDA-MB-231 cells; test: DNA fragmentation by gel electrophoresis; format: cell-based; settings: post-treatment
Summary of the method: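 MDA-MB-231 cells kept in DMEM with 10% FBS and 1% streptomycin/penicillin at 37 °C, 5% CO2. Genomic DNA was extracted with a commercial kit from cells before and after test compound treatment, and its quality was checked by nanodrop. DNA plus 1X loading dye was run on agarose gel, viewed under a UV transilluminator and imaged on a gel documentation system. Doxorubicin served as reference.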

[8] = target: T1, KSP ATPase; test: Microtubule-activated KSP ATPase end-point assay; format: biochemical; settings: read-out: KSP ATPase inhibition [%]
[9] = test system: MDA-MB-231 cells; test: Annexin V-FITC/PI flow cytometry; format: cell-based; settings: MDA-MB-231, Annexin V-FITC & PI, post-treatment
Summary of the method: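 MDA-MB-231 cells were kept in DMEM with 10% FBS and 1% streptomycin/penicillin at 37 °C under 5% CO2. Cells were treated with the test compound for 48 h, with doxorubicin as the standard and untreated cells for comparison. Cells were then harvested, rinsed, suspended in PBS, stained with Annexin V-FITC/PI and held 20 min in the dark before flow cytometry. Early apoptosis was Annexin V+/PI−; late apoptosis was Annexin V+/PI+.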

[10] = MDA-MB-231, 24 h, read-out: IC50 after 24 h (µM)
[11] = MDA-MB-231, 24 h, read-out: IC50 after 24 h in µg/mL
[12] = MDA-MB-231, 48 h, read-out: IC50 after 48 h (µM)
[13] = MDA-MB-231, 48 h, read-out: IC50 after 48 h in µg/mL

PI3Kδ, sequence (O00329 whole entry): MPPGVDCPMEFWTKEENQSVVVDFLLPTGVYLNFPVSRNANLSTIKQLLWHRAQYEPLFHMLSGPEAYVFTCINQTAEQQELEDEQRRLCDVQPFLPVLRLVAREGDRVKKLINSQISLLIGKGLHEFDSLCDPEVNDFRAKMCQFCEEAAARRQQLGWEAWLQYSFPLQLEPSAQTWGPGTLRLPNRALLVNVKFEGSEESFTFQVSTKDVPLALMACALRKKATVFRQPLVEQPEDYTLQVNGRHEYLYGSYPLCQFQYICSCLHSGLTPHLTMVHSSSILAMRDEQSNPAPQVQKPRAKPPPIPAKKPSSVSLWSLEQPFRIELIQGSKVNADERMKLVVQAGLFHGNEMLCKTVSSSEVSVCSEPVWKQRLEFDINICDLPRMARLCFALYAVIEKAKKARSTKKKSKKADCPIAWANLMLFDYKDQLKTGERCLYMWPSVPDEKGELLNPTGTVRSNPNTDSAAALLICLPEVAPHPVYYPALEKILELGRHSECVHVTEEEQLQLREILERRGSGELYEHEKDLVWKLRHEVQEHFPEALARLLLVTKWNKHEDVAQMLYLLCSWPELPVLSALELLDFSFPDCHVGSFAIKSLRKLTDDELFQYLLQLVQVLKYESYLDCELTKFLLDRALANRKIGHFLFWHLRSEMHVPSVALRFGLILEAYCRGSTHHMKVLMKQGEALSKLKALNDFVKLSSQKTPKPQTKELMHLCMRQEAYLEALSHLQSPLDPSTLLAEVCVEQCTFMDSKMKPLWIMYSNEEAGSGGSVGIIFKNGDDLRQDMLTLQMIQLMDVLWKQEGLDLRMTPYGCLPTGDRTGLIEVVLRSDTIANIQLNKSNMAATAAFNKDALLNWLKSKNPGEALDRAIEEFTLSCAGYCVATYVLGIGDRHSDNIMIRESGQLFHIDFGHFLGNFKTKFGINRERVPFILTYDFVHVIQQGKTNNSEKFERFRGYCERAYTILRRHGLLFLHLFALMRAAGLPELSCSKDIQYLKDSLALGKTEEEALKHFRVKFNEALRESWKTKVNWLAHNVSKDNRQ
PI3Kδ, sequence (P27986 whole entry partner): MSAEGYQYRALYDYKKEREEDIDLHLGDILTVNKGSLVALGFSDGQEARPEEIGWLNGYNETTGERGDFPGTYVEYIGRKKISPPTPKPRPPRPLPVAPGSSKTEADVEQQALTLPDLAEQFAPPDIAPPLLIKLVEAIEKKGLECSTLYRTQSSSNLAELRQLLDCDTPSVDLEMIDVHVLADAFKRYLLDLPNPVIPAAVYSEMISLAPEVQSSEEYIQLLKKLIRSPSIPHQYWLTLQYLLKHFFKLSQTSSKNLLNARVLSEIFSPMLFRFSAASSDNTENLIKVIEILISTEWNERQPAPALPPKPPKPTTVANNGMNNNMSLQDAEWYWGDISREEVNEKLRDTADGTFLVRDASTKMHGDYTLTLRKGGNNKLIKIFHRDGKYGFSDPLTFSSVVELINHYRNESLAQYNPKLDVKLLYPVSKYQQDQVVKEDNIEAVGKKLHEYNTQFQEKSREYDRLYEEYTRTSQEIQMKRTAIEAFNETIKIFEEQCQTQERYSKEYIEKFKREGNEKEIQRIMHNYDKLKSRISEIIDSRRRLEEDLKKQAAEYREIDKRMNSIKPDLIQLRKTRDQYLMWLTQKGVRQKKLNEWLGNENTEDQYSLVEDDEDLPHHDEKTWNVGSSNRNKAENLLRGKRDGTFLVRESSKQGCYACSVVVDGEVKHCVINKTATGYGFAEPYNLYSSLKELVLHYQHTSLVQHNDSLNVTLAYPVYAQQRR

Structure (SMILES)	IC50 [1, 10] [µM]	IC50 [1, 11] [µg/mL]	IC50 [1, 12] [µM]	IC50 [1, 13] [µg/mL]	IC50 at 48 h [2]	IC50 [4] [nM]	IC50 [5] [nM]	inhibition at 2 µM [8] [%]	Morphological changes of treated cells [3]	Relative gene expression of BAX [6]	Relative gene expression of BCL-2 [6]	Relative gene expression of P53 [6]	DNA fragmentation [7]	Number of cells in the early and late apoptosis versus untreated cells [9]
O=c1c2cc(Cl)ccc2nc(S)n1-c1ccc(F)cc1 [Compound 1, 6-Chloro-3-(4-fluorophenyl)-2-mercaptoquinazolin-4(3H)-one]	44.3	13.6 ± 0.12	23.6	7.23 ± 0.15	80 µg/mL and 261 µM									
CCSc1nc2ccc(Cl)cc2c(=O)n1-c1ccc(F)cc1 [Compound 3a, 6-Chloro-2-(ethylthio)-3-(4-fluorophenyl)quinazolin-4(3H)-one]	28.5	9.54 ± 0.11	14.5	4.86 ± 0.18	98.3 µg/mL and 294 µM	38.2 ± 2.15	88.7 ± 3.16	88.3 ± 3.86	cell shrinkage, apoptotic bodies formation, and membrane blebbing	significant overexpression	downregulation	significant overexpression	internucleosomal fragmentation was noticed	significant increase
O=c1c2cc(Cl)ccc2nc(SCc2ccc([N+](=O)[O-])cc2)n1-c1ccc(F)cc1 [Compound 3j, 6-Chloro-3-(4-fluorophenyl)-2-((4-nitrobenzyl)thio)quinazolin-4(3H)-one]	50.9	22.48 ± 0.12	31.6	13.96 ± 0.12	78.3 µg/mL and 177 µM									
O=c1c2cc(Cl)ccc2nc(SCc2ccc(Br)cc2F)n1-c1ccc(F)cc1 [Compound 3h, 2-((4-Bromo-2-fluorobenzyl)thio)-6-chloro-3-(4-fluorophenyl)quinazolin-4(3H)-one]	30.2	14.89 ± 0.11	16.5	8.14 ± 0.13	51.4 µg/mL and 104 µM	53.8 ± 3.1	73.5	92.6 ± 2.35						
O=c1c2cc(Cl)ccc2nc(SCc2cc(C(F)(F)F)cc(C(F)(F)F)c2)n1-c1ccc(F)cc1 [Compound 3g, 2-((3,5-Bis(trifluoromethyl)benzyl)thio)-6-chloro-3-(4-fluorophenyl)quinazolin-4(3H)-one]	50.5	26.92 ± 0.09	38.1	20.3 ± 0.23	70.4 µg/mL and 132 µM	57.8 ± 2.75	77.4	90.5 ± 2.16						
O=c1c2cc(Cl)ccc2nc(SCc2ccc(C(F)(F)F)cc2)n1-c1ccc(F)cc1 [Compound 3f, 6-Chloro-3-(4-fluorophenyl)-2-((4-(trifluoromethyl)benzyl)thio)quinazolin-4(3H)-one]	58.9	27.39 ± 0.1	37	17.19 ± 0.12	67.8 µg/mL and 146 µM									
CCOC(=O)CSc1nc2ccc(Cl)cc2c(=O)n1-c1ccc(F)cc1 [Compound 3c, Ethyl 2-((6-chloro-3-(4-fluorophenyl)-4-oxo-3,4-dihydroquinazolin-2-yl)thio)acetate]	56	22 ± 0.13	17.8	7.01 ± 0.12	58.3 µg/mL and 148 µM									
N#Cc1ccc(CSc2nc3ccc(Cl)cc3c(=O)n2-c2ccc(F)cc2)cc1 [Compound 3i, 4-(((6-Chloro-3-(4-fluorophenyl)-4-oxo-3,4-dihydroquinazolin-2-yl)thio)methyl)benzonitrile]	95.6	40.33 ± 0.11	62.8	26.49 ± 0.13	86.5 µg/mL and 205 µM									

Second part, led by results:

IC50 [1, 10] [µM]	IC50 [1, 11] [µg/mL]	IC50 [1, 12] [µM]	IC50 [1, 13] [µg/mL]	IC50 at 48 h [2]	IC50 [4] [nM]	IC50 [5] [nM]	inhibition at 2 µM [8] [%]	Structure (SMILES)	Morphological changes of treated cells [3]	Relative gene expression of BAX [6]	Relative gene expression of BCL-2 [6]	Relative gene expression of P53 [6]	DNA fragmentation [7]	Number of cells in the early and late apoptosis versus untreated cells [9]
38	17.71 ± 0.14	18.4	8.57 ± 0.1	80.5 µg/mL and 173 µM				O=C1c2ccccc2C(=O)N1CSc1nc2ccc(Cl)cc2c(=O)n1-c1ccc(F)cc1 [Compound 3k, 2-(((6-Chloro-3-(4-fluorophenyl)-4-oxo-3,4-dihydroquinazolin-2-yl)thio)methyl)isoindoline-1,3-dione]						
		1.41	0.77 ± 0.14	40.5 µg/mL and 74.5 µM				COc1cccc2c1C(=O)c1c(O)c3c(c(O)c1C2=O)C[C@@](O)(C(=O)CO)C[C@@H]3O[C@H]1C[C@H](N)[C@H](O)[C@H](C)O1 [Doxorubicin, reference compound]						
21	9.05 ± 0.1	15.3	6.59 ± 0.09	65.4 µg/mL and 152 µM				O=c1c2cc(Cl)ccc2nc(SCc2ccc(Cl)cc2)n1-c1ccc(F)cc1 [Compound 3d, 6-Chloro-2-((4-chlorobenzyl)thio)-3-(4-fluorophenyl)quinazolin-4(3H)-one]						
21.5	8.94 ± 0.08	9.97	4.14 ± 0.11	92.1 µg/mL and 222 µM	45.4 ± 2.05	68.4	93.3 ± 2.1	O=c1c2cc(Cl)ccc2nc(SCc2ccc(F)cc2)n1-c1ccc(F)cc1 [Compound 3e, 6-Chloro-2-((4-fluorobenzyl)thio)-3-(4-fluorophenyl)quinazolin-4(3H)-one]	cell shrinkage, apoptotic bodies formation, and membrane blebbing	significant overexpression	downregulation	significant overexpression	internucleosomal fragmentation was noticed	significant increase
26.9	13.18 ± 0.13	14.2	6.98 ± 0.12	79 µg/mL and 161 µM				O=C(CSc1nc2ccc(Cl)cc2c(=O)n1-c1ccc(F)cc1)Nc1cccc2ccccc12 [Compound 3l, 2-((6-Chloro-3-(4-fluorophenyl)-4-oxo-3,4-dihydroquinazolin-2-yl)thio)-N-(naphthalen-1-yl)acetamide]						
							95.5 ± 2.24	Cc1ccc(C(=O)N(CCCN)[C@@H](c2nc3cc(Cl)ccc3c(=O)n2Cc2ccccc2)C(C)C)cc1 [Ispinesib, reference compound]						
